High-throughput results as filed in PubChem BioAssay.
The list is not random: actives were taken first. Their share in the collection is about 3.3%.
AHR activator – AHR activators, primary screen, cell-based, luminescence, luciferase reporter, human | Aryl hydrocarbon receptor (Homo sapiens), P35869 | AHR-responsive luciferase reporter cells | activation, % at 5 µM | hit rate 2.5% among 320,000 | AID 2796, 2010; in the data active = activation above about 47%
ABCB6 inh 2 – ABCB6 transporter inhibitors, primary screen, K562-ABCB6 cells, flow cytometry, MLPCN library. ATP-binding cassette sub-family B member 6 (Homo sapiens), Q9NP58. K562-ABCB6 porphyrin accumulation, 1 h; active compounds read low. fluorescence ratio to DMSO, % at 10 µM. hit rate 0.19% among 360,000. AID 602162, 2011;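 active = fluorescence ratio to DMSO below 75%, the collection mean minus 3 SD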;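 also: signal is porphyrin accumulated inside mitochondria; lower ratio means ABCB6 inhibition with less porphyrin fluorescence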
Target sequence (Q9NP58 whole entry, looked up): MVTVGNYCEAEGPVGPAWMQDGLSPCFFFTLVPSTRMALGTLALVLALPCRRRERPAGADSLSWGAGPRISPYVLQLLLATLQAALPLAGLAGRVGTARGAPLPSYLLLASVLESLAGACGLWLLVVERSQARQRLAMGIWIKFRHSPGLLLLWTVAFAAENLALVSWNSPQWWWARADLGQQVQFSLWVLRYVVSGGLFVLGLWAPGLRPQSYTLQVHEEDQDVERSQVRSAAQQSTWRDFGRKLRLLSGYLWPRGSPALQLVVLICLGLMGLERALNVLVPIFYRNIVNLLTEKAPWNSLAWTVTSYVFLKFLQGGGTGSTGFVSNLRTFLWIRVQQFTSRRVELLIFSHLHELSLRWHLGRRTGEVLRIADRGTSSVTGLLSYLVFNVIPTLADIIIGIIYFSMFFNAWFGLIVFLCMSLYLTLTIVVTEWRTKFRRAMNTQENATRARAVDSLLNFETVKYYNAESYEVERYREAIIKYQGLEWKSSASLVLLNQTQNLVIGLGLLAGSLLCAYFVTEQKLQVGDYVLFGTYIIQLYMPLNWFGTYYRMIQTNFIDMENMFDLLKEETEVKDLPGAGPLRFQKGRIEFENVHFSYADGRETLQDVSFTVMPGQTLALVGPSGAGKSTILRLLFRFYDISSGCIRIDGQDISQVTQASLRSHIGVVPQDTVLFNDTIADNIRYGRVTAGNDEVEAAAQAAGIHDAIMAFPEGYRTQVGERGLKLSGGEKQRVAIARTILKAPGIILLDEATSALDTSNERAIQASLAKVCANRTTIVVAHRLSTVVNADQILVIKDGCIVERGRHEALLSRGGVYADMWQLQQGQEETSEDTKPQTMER
STAT3 activator – IL-6 driven STAT3 reporter potentiators, primary screen, U3A cells, luciferase, luminescence, MLSCN library; IL-6 STAT3-luciferase reporter; 100% = signal with IL-6 EC80 alone; activation (% of control), % at 5.6 µM; hit rate 0.91% among 190,000; AID 871, 2007;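 active = activation above the screen-wide mean of compound activation plus 3 SD, cut at about 130% in these data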
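System – human U3A cells carrying STAT3-luciferase construct · Probe or stimulus – Interleukin-6, 33 ng/mL · Schedule – compound 1 h, then IL-6 6 h at 37 °C · Signal – luminescence from STAT3-driven luciferase reporter · Evaluation – percent of IL-6-only median luminescence · Benchmarks – IL-6-only high control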
FXN GAA850 act – FXN promoter activators, primary screen, cell-based, luciferase luminescence, HEK293 lucGAA850 | HEK293 lucGAA850 FXN promoter luciferase reporter, 24 h; percent of 10 µM SAHA response | activation, % at 6 µM | hit rate 0.56% among 360,000 | AID 540364, 2011;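 active = activation above the average of all compounds screened plus 3 SD, cutoff fixed separately per campaign, cut at about 7.5% in these data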
Large screens that a line does not name were inactive.

COCc1cc(C)nc2sc(C(=O)N3CCCC3)c(N)c12	AHR activator 76
C1=C(c2ccco2)N2CCN=C2S1	none (no result: STAT3 activator)
O=C1C=C(N2CCOCC2)c2ccccc2C1=O	none (no result: STAT3 activator)
O=C(Nc1cccc(Cl)c1)Nc1csc([N+](=O)[O-])c1	none (no result: STAT3 activator)
CCOc1ccc(C(=O)CCC(=O)N(CC)CC(=O)NCc2ccc(Cl)cc2)cc1	none (no result: STAT3 activator)
COC(=O)[C@]1(C)N[C@H](CN(C)S(=O)(=O)c2ccc(C)cc2)[C@@H]2C(=O)N(Cc3ccccc3)C(=O)[C@@H]21	none (no result: STAT3 activator)
CN(C)c1nc2ccccc2c(N)c1-c1ccccc1	AHR activator 55.1
Cc1oc2cc(O)ccc2c(=O)c1Oc1ccccc1Br	AHR activator 59.2
Cc1cc(NC(=O)c2ccccc2)cc(NC(=O)c2ccccc2)c1C	AHR activator 78.3 (no result: STAT3 activator)
O=C(CN1CCN(c2ccc(F)cc2)CC1)Nc1ccccc1C(=O)NCCc1ccccc1	none (no result: STAT3 activator)
Clc1nc(Oc2ccccc2)nc(-c2cn(-c3ccccc3)c3ccccc23)n1	none (no result: STAT3 activator)
COc1ccc(/C=C/C(=O)c2ccncc2)c2ccccc12	AHR activator 52.7
Cc1ccc(S(=O)(=O)c2ccc([N+](=O)[O-])o2)cc1	ABCB6 inh 2 50 (no result: AHR activator, STAT3 activator)
CCOC(=O)CSc1ccc(-c2nc3cc(C)c(C)cc3[nH]2)cn1	none
COc1ccc(-c2csc(C(O)c3cccc(OC)c3)n2)cc1 (stereo not given)	none (no result: AHR activator, STAT3 activator)
COc1cccc(OC)c1NC(=O)Cc1nn(C)c(=O)c2ccccc12	none
COC(=O)Cc1cc(=O)[nH]c(/N=C(\N)Nc2ccc(C)cc2C)n1	none
COc1cccc(Nc2nc(C(N)Cc3ccccc3)cs2)n1 (stereo not given)	none (no result: AHR activator, STAT3 activator)
Oc1ccc(Nc2nc(-c3ccccc3)nc3ccccc23)cc1	none (no result: STAT3 activator)
CCc1ccc2[nH]c(=O)c(CN(Cc3ccc4c(c3)OCO4)Cc3nnnn3C3CCCC3)cc2c1	AHR activator 62
O=C(NNc1c2ccccc2nc2ccccc12)c1ccccc1O	AHR activator 129
O=C1CCC(=O)N1CCc1c[nH]c2ccccc12	none
CCOC(=O)c1[nH]c2ccccc2c1NC(=O)c1ccco1	none
CC(=O)N(c1cccc(C(F)(F)F)c1)c1nc(/C=C/C(=O)O)cs1	AHR activator 72.9 (no result: STAT3 activator)
COCCn1nnnc1C(c1cc2cc(C)ccc2[nH]c1=O)N1CCCCCC1 (stereo not given)	none
c1ccc(Cc2c[nH]c3ccccc23)cc1	none (no result: STAT3 activator)
CC(C)CC(C(=O)OCC(=O)c1c(N)n(C)c(=O)n(C)c1=O)N1C(=O)c2ccccc2C1=O (stereo not given)	none
CCNc1oc(-c2ccc(OC)cc2)nc1S(=O)(=O)c1ccc(Br)cc1	none
COc1ccc(-c2cc(C(F)(F)F)c(C#N)c(SCC(=O)O)n2)cc1	none
COc1ccc(C2=NCCn3nc4ccccc4c32)cc1	AHR activator 54.2 (no result: STAT3 activator)
CC1=NN(C(N)=S)C(=O)C1N=Nc1ccc([N+](=O)[O-])cc1 (stereo not given)	none (no result: STAT3 activator)
Cn1ncc2c(N3CCC(Cc4ccccc4)CC3)ncnc21	AHR activator 73
COc1cc(-c2nc3ccccn3c2NCc2ccccc2)ccc1SC1CCCCC1	AHR activator 69 (no result: STAT3 activator)
CCCn1c(SCC(=O)NC2CCCCC2C)n[nH]c1=O (stereo not given)	none
O=C(Nc1nc2cc3c(cc2s1)OCCO3)C1=COCCO1	none (no result: STAT3 activator)
Cc1cc(N=Cc2c(O)ccc3ccccc23)no1	STAT3 activator 134.8
CCCCC(=O)Nc1cccc(-c2csc(-c3ccccc3)n2)c1	AHR activator 69
Nc1ccccc1SCc1ccccc1Cl	AHR activator 67 (no result: STAT3 activator)
Cc1ccc(OCC(=O)N2c3ccccc3CC2C)c([N+](=O)[O-])n1 (stereo not given)	none
CC(C)(C)OC(=O)CNC(=O)c1[nH]cnc1C(=O)NC(c1ccccc1)c1ccccc1	none (no result: STAT3 activator)
Cc1cc(C)nc(Nc2ncc(O)n2-c2ccc(C)c(Cl)c2)n1	AHR activator 57.1
COC(=O)c1ccccc1-c1ccc(/C=N/NC(N)=O)o1	none (no result: STAT3 activator)
Cc1cc(C(=O)N/N=C\c2cc(C(C)(C)C)ccc2O)n[nH]1	AHR activator 53 (no result: STAT3 activator)
CC(C)CNC(=O)C1(C)CCCCCN1C(=O)c1cc(C#N)cs1 (stereo not given)	none (no result: AHR activator, STAT3 activator)
CCc1ccc2[nH]c(O)c(N=Nc3nc(-c4ccccc4)cs3)c2c1	AHR activator 62.7
C[C@@H]1CCCCO[C@H](CN(C)S(=O)(=O)c2cccs2)[C@@H](C)CN([C@H](C)CO)C(=O)c2cc(NC(=O)Nc3ccc4c(c3)OCO4)ccc2O1	none (no result: AHR activator, STAT3 activator)
CCCSc1nc2sc3c(c2c(=O)[nH]1)CC(C)(CC)OC3 (stereo not given)	none (no result: STAT3 activator)
Cc1ccc(C2=NNC(c3ccc(Cl)cc3)=Nc3ccccc32)o1	AHR activator 50
CC(=O)c1ccc(OCC(O)CN2CCN(CCN3C(=O)c4cccc5cccc(c45)C3=O)CC2)cc1 (stereo not given)	none
CCCCOc1ccc(CSCCN=C(N)N)cc1	none (no result: AHR activator)
COc1ccc(CCNc2oc(-c3ccc(C)cc3)nc2C#N)cc1OC	AHR activator 68.7
Clc1nc(-c2ccccc2)cc(-c2ccc(Br)cc2)n1	AHR activator 69, STAT3 activator 138
CC1CN(Cc2ccccc2)c2nc3c(c(=O)n(CC(N)=O)c(=O)n3C)n2C1 (stereo not given)	none (no result: STAT3 activator)
CCOc1ccc2c(C)nc(NC3=NC(C)(C)C=C(C)N3)nc2c1	AHR activator 63.8
OC(c1ccccn1)(c1ccccn1)c1ccccn1	none
Cc1cc(/C=C2\NC(=O)N(Cc3ccc(Cl)cc3)C2=O)c(C)n1C	STAT3 activator 139.2
O=C1[C@H](Cc2ccccc2)NCC=CC[C@@H](c2ccc(Cl)cc2)N1Cc1ccccc1	none (no result: AHR activator, STAT3 activator)
O=C(NC(=S)Nc1cccc(Cl)c1Cl)C1CC1	AHR activator 52 (no result: STAT3 activator)
CCc1cc(=O)oc2cc(C)cc(OCC(=O)NCc3ccncc3)c12	AHR activator 74.9 (no result: STAT3 activator)
C/C(=N\N=C(N)N)c1cccc([N+](=O)[O-])c1	none
COc1ccc(NC(=O)C(C)N2CCN(C)CC2)cc1 (stereo not given)	none (no result: STAT3 activator)
COc1ccc(-c2nc3cc(C)ccn3c2NC(=O)c2ccccc2OC)cc1	AHR activator 53 (no result: STAT3 activator)
Cc1c(C(=O)NCc2ccccn2)oc2ccc(Br)cc12	AHR activator 47.7 (no result: STAT3 activator)
Cc1cc(C)nc(-n2cc(C(=O)c3cc(F)ccc3O)cn2)n1	AHR activator 53
COC(=O)CCCC(=O)N1CCC(CCC(=O)NC2CC2)CC1	none (no result: STAT3 activator)
Cc1cccc(C)c1NC(=S)NC(=O)c1ccc(Br)o1	AHR activator 69
CN(C)CCN1CCN(C2CN(Cc3cn(Cc4ccccc4C(F)(F)F)nn3)S(=O)(=O)C2)CC1 (stereo not given)	none (no result: AHR activator, STAT3 activator, FXN GAA850 act)
CCOc1ccc(CCN2C(=S)N([C@@H](Cc3ccc(O)cc3)CN3CCC[C@@H]3CN3C(=S)NC[C@@H]3Cc3ccc(O)cc3)C[C@@H]2Cc2ccc(O)cc2)cc1	none (no result: AHR activator, STAT3 activator, FXN GAA850 act)
CC(=O)Nc1ccc(S(=O)(=O)NC2(C(F)(F)F)NC(=O)N(CC(C)C)C2=O)cc1 (stereo not given)	AHR activator 58
CC1CCN(c2ccc3nnc(CCC(=O)N4CCN(c5ccccc5F)CC4)n3n2)CC1	none (no result: STAT3 activator)
CC(C)n1c(O)c(/C=C2\C=NN=C2c2ccccc2)sc1=S	AHR activator 63.6 (no result: STAT3 activator)
COc1ccccc1OCCOc1ccccc1/C=N/n1cnnc1	none
Cc1ccc(C2NC(=S)NC3=C2C(=O)CCC3)cc1 (stereo not given)	none
